Calls of active or inactive are those of the source. No cut-off for these calls is given here.
Columns and labels:
MV4-11 [1] = assay: Cytotoxicity against human MV4-11 cells measured after 72 hrs by spectrophotometer method; type: functional, cell-based; details: MV4-11, 72 h
[2] = Cytotoxicity against human MRC9 cells measured after 72 hrs by spectrophotometer method; type: cell-based; details: MRC9, 72 h
Histone deacetylase 3 = Histone deacetylase 3 (Homo sapiens, UniProt O15379); assay: Inhibition of recombinant full length human HDAC3 expressed in SF9 baculovirus using FAM- labelled acetylated peptide as substrate measured by Electrophoretic mobility shift assay
[3] = target: T1, Protein deacetylase HDAC6 (Homo sapiens, UniProt Q9UBN7); assay: Inhibition of recombinant full length human HDAC6 expressed in SF9 baculovirus using FAM- labelled acetylated peptide as substrate measured by Electrophoretic mobility shift assay
T1 sequence (Q9UBN7 whole entry): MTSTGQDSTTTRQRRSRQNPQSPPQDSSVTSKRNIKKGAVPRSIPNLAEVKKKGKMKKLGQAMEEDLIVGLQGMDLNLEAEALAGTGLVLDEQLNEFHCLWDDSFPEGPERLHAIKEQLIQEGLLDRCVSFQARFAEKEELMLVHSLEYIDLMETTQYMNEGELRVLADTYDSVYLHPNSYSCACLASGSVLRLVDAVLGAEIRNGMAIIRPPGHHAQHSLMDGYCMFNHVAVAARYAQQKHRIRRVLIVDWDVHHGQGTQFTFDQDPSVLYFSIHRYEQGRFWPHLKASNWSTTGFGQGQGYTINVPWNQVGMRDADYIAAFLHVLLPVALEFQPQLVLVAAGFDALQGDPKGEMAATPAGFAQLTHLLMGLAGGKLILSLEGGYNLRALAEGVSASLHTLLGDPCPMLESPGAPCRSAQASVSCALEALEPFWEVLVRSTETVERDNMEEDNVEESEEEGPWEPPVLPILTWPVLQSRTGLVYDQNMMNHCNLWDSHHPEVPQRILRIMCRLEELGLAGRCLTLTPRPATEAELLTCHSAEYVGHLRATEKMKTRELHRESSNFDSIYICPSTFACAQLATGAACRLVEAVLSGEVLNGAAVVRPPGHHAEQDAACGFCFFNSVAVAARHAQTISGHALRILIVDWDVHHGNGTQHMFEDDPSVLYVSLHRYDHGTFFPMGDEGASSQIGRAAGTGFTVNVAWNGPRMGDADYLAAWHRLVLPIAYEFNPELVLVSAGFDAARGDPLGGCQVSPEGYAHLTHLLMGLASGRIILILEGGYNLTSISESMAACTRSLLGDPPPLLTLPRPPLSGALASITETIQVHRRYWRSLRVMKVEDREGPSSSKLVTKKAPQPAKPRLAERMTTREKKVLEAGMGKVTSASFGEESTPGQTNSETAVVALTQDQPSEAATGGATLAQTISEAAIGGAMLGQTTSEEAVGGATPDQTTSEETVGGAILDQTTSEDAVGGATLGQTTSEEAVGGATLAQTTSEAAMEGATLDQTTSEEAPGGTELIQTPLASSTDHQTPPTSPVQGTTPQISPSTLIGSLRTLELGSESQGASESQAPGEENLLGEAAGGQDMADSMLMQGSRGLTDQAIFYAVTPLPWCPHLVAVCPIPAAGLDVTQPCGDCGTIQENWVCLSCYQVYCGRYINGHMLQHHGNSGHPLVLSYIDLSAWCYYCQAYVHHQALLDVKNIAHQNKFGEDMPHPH

Histone deacetylase 8 = target: T2, Histone deacetylase 8 (Homo sapiens, UniProt Q9BY41); assay: Inhibition of recombinant full length human HDAC8 expressed in SF9 baculovirus using FAM- labelled acetylated peptide as substrate measured by Electrophoretic mobility shift assay
T2 sequence (Q9BY41 whole entry): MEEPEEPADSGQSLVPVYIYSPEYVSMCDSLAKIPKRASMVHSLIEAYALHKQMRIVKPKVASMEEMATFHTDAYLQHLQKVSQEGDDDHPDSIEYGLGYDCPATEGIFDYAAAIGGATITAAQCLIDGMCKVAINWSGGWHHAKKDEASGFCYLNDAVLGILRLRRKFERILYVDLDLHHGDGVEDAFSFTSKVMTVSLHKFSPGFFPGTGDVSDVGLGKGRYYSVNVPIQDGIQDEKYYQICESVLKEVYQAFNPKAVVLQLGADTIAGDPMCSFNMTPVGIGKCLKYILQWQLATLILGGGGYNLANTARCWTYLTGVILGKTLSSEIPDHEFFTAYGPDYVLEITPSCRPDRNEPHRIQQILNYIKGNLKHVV

Histone deacetylase 11 = target: T3, Histone deacetylase 11 (Homo sapiens, UniProt Q96DB2); assay: Inhibition of recombinant full length human HDAC11 expressed in SF9 baculovirus using FAM- labelled acetylated peptide as substrate measured by Electrophoretic mobility shift assay
T3 sequence (Q96DB2 whole entry): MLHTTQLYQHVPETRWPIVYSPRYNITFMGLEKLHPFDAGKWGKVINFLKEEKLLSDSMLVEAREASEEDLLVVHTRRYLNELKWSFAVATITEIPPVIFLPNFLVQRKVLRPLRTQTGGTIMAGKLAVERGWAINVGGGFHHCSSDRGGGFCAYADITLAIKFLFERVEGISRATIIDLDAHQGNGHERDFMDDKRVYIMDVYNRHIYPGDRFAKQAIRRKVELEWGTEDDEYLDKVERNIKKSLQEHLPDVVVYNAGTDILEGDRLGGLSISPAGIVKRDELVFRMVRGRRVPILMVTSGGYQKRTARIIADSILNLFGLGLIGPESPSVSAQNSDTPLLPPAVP

[4] = Selectivity ratio of IC50 for full length recombinant human HDAC3 to IC50 for full length recombinant human HDAC6
Histone deacetylase 6 = target: T4, Histone deacetylase 6 (Danio rerio, UniProt F8W4B7); assay: Inhibition of N-terminal 6 His-SUMO tagged Zebrafish HDAC6 CD2 domain expressed in Escherichia coli BL21(DE3) RILP pretreated for 10 mins before FITC-M344 addition and measured after 10 mins by fluorescence polarization competition assay
T4 sequence (F8W4B7 whole entry): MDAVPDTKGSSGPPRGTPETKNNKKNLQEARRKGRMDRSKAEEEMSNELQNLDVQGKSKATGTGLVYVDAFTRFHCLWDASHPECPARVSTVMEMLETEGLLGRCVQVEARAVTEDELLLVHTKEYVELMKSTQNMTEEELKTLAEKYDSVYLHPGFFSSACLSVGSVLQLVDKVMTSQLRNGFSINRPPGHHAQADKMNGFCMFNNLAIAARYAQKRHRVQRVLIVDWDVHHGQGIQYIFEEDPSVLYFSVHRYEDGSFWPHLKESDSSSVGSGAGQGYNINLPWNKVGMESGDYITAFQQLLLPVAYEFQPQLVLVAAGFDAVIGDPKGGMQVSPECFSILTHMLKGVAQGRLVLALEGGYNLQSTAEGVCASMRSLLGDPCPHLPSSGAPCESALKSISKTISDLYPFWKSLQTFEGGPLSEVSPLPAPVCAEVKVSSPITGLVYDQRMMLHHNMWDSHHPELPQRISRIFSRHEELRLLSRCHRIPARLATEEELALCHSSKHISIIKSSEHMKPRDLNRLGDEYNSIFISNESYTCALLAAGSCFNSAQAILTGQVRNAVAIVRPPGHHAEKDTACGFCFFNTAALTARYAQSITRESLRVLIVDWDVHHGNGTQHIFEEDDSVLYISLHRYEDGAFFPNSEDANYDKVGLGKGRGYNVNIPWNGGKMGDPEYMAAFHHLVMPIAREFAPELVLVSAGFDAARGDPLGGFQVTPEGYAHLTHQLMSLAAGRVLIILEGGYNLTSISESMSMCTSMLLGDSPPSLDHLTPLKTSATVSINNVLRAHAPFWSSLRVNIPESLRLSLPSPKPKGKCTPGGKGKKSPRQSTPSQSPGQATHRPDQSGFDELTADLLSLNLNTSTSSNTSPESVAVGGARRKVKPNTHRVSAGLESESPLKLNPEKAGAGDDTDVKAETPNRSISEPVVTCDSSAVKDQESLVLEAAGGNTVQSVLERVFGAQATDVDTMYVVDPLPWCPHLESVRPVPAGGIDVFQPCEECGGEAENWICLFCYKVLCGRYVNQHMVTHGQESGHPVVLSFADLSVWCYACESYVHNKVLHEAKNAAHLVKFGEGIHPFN

[5] = target: T5, Protein deacetylase HDAC6 (Homo sapiens) (UniProt Q9UBN7); assay: Inhibition of HDAC6 in human MV4-11 cells assessed as increase in acetylation of alpha tubulin at 0.5 uM measured after 6 hrs by Western blot assay relative to histone H3 acetylation; type: cell-based
T5 sequence (whole entry): T1 sequence (Q9UBN7 whole entry)
Outline: (§1)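 MV4-11 cells were exposed to a range of concentrations for 6 h. Protein extracts were run on SDS-PAGE and immunoblotted for acetylated α-tubulin, acetylated histone H3 and acetylated histone H4, with HSC70 as the loading reference. A representative blot of three independent experiments is shown.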

[6] = target: T5, Protein deacetylase HDAC6 (Homo sapiens); assay: Inhibition of HDAC6 in human MV4-11 cells assessed as increase in acetylation of alpha tubulin at 0.5 uM measured after 6 hrs by Western blot assay relative to histone H4 acetylation; type: cell-based; outline: as §1
[7] = target: Class 1 histone deacetylase (Homo sapiens) (UniProt Q13547+O15379+Q92769+Q9BY41); assay: Inhibition of HDAC class 1 in human MV4-11 cells assessed as upregulation of acetylation of H3 histone at 5 uM measured after 6 hrs by Western blot assay; type: cell-based; outline: as §1
MM1.S = assay: Cytotoxicity against human MM1.S cells measured after 72 hrs by spectrophotometer method; type: functional, cell-based
MV4-11 [8] = assay: Induction of apoptosis in human MV4-11 cells assessed as late apoptotic cells at 4 microM measured after 18 hrs by Annexin V/Propidium iodide stain based Flow cytometry assay (reference value: 4.91%); type: functional
RPMI-8226 = assay: Cytotoxicity against human RPMI-8226 cells measured after 72 hrs by spectrophotometer method; type: functional, cell-based; details: RPMI-8226, 72 h
Fibroblast [9] = assay: Cytotoxicity against human fibroblasts measured after 72 hrs by spectrophotometer method; type: cell-based
HUVEC = assay: Cytotoxicity against human HUVEC cells measured after 72 hrs by spectrophotometer method; type: cell-based
Fibroblast [10] = assay: Cytotoxicity against pooled human fibroblasts measured after 72 hrs by spectrophotometer method; type: cell-based
[11] = Cytotoxicity against human MRC9 cells; type: functional, cell-based

Chain of Histone deacetylase 3 (O15379 whole entry): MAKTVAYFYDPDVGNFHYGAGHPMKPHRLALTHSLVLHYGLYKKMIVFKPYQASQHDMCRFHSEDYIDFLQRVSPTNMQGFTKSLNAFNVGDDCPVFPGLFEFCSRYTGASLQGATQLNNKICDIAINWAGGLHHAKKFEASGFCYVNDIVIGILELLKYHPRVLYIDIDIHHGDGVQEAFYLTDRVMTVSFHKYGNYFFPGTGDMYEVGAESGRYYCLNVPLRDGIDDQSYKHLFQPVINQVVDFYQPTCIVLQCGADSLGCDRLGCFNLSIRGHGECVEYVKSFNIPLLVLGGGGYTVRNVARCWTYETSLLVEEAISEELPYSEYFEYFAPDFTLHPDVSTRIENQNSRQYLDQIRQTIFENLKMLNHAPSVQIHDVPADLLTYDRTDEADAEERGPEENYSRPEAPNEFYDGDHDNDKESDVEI
Chain of Class 1 histone deacetylase (Homo sapiens) (O15379 whole entry, looked up, one chain of several): as the sequence (O15379 whole entry) above
Chain of Class 1 histone deacetylase (Homo sapiens) (Q13547 whole entry, looked up, one chain of several): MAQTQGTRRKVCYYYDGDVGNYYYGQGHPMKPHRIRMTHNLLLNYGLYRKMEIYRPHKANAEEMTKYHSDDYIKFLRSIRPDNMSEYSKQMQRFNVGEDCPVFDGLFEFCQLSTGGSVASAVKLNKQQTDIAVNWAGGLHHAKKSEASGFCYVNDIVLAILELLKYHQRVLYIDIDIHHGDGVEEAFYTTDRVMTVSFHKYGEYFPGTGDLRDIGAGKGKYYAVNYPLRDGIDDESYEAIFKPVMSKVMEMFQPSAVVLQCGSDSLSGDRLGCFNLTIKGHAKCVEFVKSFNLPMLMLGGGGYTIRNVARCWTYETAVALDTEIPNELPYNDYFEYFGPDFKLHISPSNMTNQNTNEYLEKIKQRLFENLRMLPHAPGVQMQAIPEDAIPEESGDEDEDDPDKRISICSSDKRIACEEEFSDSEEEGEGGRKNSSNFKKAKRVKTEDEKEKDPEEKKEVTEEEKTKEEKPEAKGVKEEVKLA
Chain of Class 1 histone deacetylase (Homo sapiens) (Q92769 whole entry, looked up, one chain of several): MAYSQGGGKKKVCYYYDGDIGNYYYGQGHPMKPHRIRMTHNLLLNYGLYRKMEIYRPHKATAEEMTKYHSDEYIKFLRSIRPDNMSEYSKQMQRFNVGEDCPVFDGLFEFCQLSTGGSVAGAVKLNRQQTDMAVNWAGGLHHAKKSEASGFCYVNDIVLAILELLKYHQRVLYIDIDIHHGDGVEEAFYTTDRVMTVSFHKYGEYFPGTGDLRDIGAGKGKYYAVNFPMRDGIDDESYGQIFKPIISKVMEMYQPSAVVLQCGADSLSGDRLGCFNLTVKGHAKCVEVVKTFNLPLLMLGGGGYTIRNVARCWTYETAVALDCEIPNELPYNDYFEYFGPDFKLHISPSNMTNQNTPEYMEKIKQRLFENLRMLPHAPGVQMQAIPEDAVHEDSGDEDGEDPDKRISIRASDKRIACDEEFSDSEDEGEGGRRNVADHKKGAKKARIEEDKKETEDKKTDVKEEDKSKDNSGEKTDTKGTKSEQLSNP

CC(C)N(Cc1ccc(C(=O)NO)cc1)C(=O)c1c(F)c(F)c(F)c(F)c1F
IC50 (MV4-11 [1]): 16400 nM | IC50 [2]: > 15000 nM | IC50 (Histone deacetylase 3): > 1000 nM | IC50 [3]: 14 nM | IC50 (Histone deacetylase 8): 876 nM | IC50 (Histone deacetylase 11): > 1000 nM | Ratio IC50 [4]: 62.6

O=C(CCCCCCNC(=O)c1cnc(N(c2ccccc2)c2ccccc2Cl)nc1)NO [CITARINOSTAT]
IC50 (MV4-11 [1]): 1240 nM | IC50 [2]: > 25000 nM | IC50 (Histone deacetylase 6): 154 nM | Activity [5]: Active | Activity [6]: Active | inhibition [7]: Active | IC50 (MM1.S): 1520 nM | Activity (MV4-11 [8]): 17% | IC50 (RPMI-8226): 3160 nM | IC50 (Fibroblast [9]): 5700 nM | IC50 (HUVEC): 4900 nM | IC50 (Fibroblast [10]): 7400 nM

O=C(NO)c1ccc(NC(=O)c2ccc(C(F)(F)F)cc2)cc1
IC50 (MV4-11 [1]): 880 nM | IC50 [2]: > 5000 nM | IC50 (Histone deacetylase 3): 243 nM | IC50 [3]: 22.6 nM | IC50 (Histone deacetylase 8): 220 nM | IC50 (Histone deacetylase 11): > 1000 nM | Ratio IC50 [4]: 9.73

CC(C)(C)c1ccc(C(=O)N(Cc2ccc(C(=O)NO)cc2)C2CC2)cc1
IC50 (MV4-11 [1]): 8570 nM | IC50 [2]: > 25000 nM | IC50 (Histone deacetylase 3): 323 nM | IC50 [3]: 20.9 nM | IC50 (Histone deacetylase 8): 269 nM | IC50 (Histone deacetylase 11): > 1000 nM | Ratio IC50 [4]: 12.9

O=C(CCCCCCNC(=O)c1cnc(N(c2ccccc2)c2ccccc2)nc1)NO [RICOLINOSTAT]
IC50 (MV4-11 [1]): 656 nM | IC50 [2]: > 15000 nM | IC50 (Histone deacetylase 6): 90 nM

CN(Cc1ccc(C(=O)NO)cc1)C(=O)c1c(F)c(F)c(F)c(F)c1F
IC50 (MV4-11 [1]): 3730 nM | IC50 [2]: > 25000 nM | IC50 (Histone deacetylase 3): 740 nM | IC50 [3]: 17.3 nM | IC50 (Histone deacetylase 8): > 1000 nM | IC50 (Histone deacetylase 11): > 1000 nM | Ratio IC50 [4]: 42.8

CC(C)(C)c1ccc(C(=O)Nc2ccc(C(=O)NO)cc2)cc1
IC50 [2]: > 25000 nM | Ratio IC50 [4]: 7.66 | IC50 (Histone deacetylase 6): 269 nM | IC50 [11]: > 25000 nM

O=C(NO)c1ccc(CN(C(=O)c2c(F)c(F)c(F)c(F)c2F)C2CC2)cc1
IC50 (MV4-11 [1]): 7370 nM | IC50 [2]: > 50000 nM | IC50 (Histone deacetylase 3): > 1000 nM | IC50 [3]: 18.4 nM | IC50 (Histone deacetylase 8): 971 nM | IC50 (Histone deacetylase 11): > 1000 nM | Ratio IC50 [4]: > 52.8

O=C(NO)c1ccc(NC(=O)c2ccc(F)cc2)cc1
IC50 (MV4-11 [1]): 3640 nM | IC50 [2]: > 25000 nM | IC50 (Histone deacetylase 3): 45.4 nM | IC50 [3]: 6.77 nM | IC50 (Histone deacetylase 8): 567 nM | IC50 (Histone deacetylase 11): > 1000 nM | Ratio IC50 [4]: 6.7

Cc1ccc(C(=O)Nc2ccc(C(=O)NO)cc2)cc1
IC50 (MV4-11 [1]): 2400 nM | IC50 [2]: > 25000 nM | IC50 (Histone deacetylase 3): 10.9 nM | IC50 [3]: 1.6 nM | IC50 (Histone deacetylase 8): 21.6 nM | IC50 (Histone deacetylase 11): > 1000 nM | Ratio IC50 [4]: 6.81

O=C(NO)c1ccc(NC(=O)c2ccc(C3CCCCC3)cc2)cc1
IC50 (MV4-11 [1]): 530 nM | IC50 [2]: > 25000 nM | IC50 (Histone deacetylase 3): 159 nM | IC50 [3]: 26.6 nM | IC50 (Histone deacetylase 8): 208 nM | IC50 (Histone deacetylase 11): 411 nM | Ratio IC50 [4]: 5.98

— ChEMBL document CHEMBL4706499, “PTG-0861: A novel HDAC6-selective inhibitor as a therapeutic strategy in acute myeloid leukaemia” (Eur J Med Chem, 2020)
